# Assays:
# [1] = Inhibitory concentration against proliferation of human Molt 4/C8 cells; assay type: functional, cell-based; settings: Molt4/C8
# How it was run: (§1)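 Murine L1210 lymphoid leukemia cells, human Molt 4/C8 T-lymphocytes and human CEM T-lymphocytes were tested up to a maximum concentration of 500 µM, and the read-out was IC50 (µM).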
# [2] = test system: CCRF-CEM; test: Inhibitory concentration against CEM T-lymphocytes; assay type: functional, cell-based; settings: Homo sapiens; how it was run: as §1
# [3] = test system: L1210; test: Inhibitory activity against L1210 leukemia cells; assay type: functional, cell-based; settings: Mus musculus; how it was run: as §1
# [4] = test system: P388; test: Inhibitory activity against Murine P388 cells; assay type: functional, cell-based; settings: Mus musculus
# [5] = test system: L1210; test: Effect on protein biosyntheses in leukemia L1210 cells; assay type: functional, cell-based; settings: Mus musculus
# How it was run: (§2)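 L1210 cells, ~2 × 10⁵ per well, were exposed to a range of concentrations together with 0.25 µCi of [methyl-³H]deoxythymidine (DNA), [5-³H]uridine (RNA) or [3,4-³H]leucine (protein). They were incubated 20 h at 37 °C. Radioactivity in the trichloroacetic acid-insoluble fraction was then counted by liquid scintillation.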
# [6] = test system: L1210; test: Effect on DNA biosyntheses in leukemia L1210 cells; assay type: functional, cell-based; settings: Mus musculus; how it was run: as §2
# [7] = test system: L1210; test: Effect on proliferation of leukemia L1210 cells; assay type: functional, cell-based; settings: Mus musculus; how it was run: as §1
# [8] = test system: L1210; test: Effect on RNA biosyntheses in leukemia L1210 cells; assay type: functional, cell-based; settings: Mus musculus; how it was run: as §2
# [9] = Partition coefficient (logP); assay type: physicochemical; settings: octanol/water
SMILES,IC50 [1] [µM],IC50 [2] [µM],IC50 [3] [µM],IC50 [4] [µM],IC50 [5] [µM],IC50 [6] [µM],IC50 [7] [µM],IC50 [8] [µM],logP [9]
O=C(/C=C/c1cccc([N+](=O)[O-])c1)c1ccccc1,8.53,8.9,82.9,15.3,–,–,–,–,–
COc1ccccc1/C=C1\Cc2ccccc2C1=O,308,58.2,170,28.4,167,407,170,292,–
O=C1/C(=C/c2ccccc2Br)CCc2ccccc21,36.8,25.4,33.4,19.7,–,–,–,–,–
COc1ccc(/C=C2\CCc3ccccc3C2=O)c(OC)c1,1.69,1.88,7.98,2.61,–,–,–,–,–
COc1cc(/C=C2\Cc3ccccc3C2=O)cc(OC)c1OC,> 500,> 500,> 500,> 50,–,–,–,–,–
N[C@@H](Cc1ccc(N(CCCl)CCCl)cc1)C(=O)O,–,–,–,–,–,> 100,–,> 100,–
O=C1/C(=C/c2ccccc2Cl)CCCc2ccccc21,37.1,18.4,42.3,12.7,–,–,–,–,5.04
O=C(/C=C/c1ccc([N+](=O)[O-])cc1)c1ccccc1,8.32,13.8,59.1,7.58,–,–,–,–,–
Cc1ccccc1/C=C1\CCCc2ccccc2C1=O,36.2,43.2,61.2,15.2,–,–,–,–,4.92
COc1cccc(/C=C/C(=O)c2ccccc2)c1,7.94,8.55,45.1,9.75,–,–,–,–,–
O=C1/C(=C/c2ccccc2[N+](=O)[O-])Cc2ccccc21,2.54,3.53,7.61,0.74,17.2,14.7,7.61,11.7,–
O=C1/C(=C/c2ccc(Cl)c(Cl)c2)Cc2ccccc21,> 500,397,> 500,25,–,–,–,–,–
COc1ccc(/C=C2\CCCc3ccccc3C2=O)c(OC)c1,71.4,48.4,12.4,7.82,–,–,–,–,5.01
COc1ccc(/C=C2\CCc3ccccc3C2=O)cc1OC,11.6,8.56,42,5.69,–,–,–,–,–
COc1ccccc1/C=C1\CCCc2ccccc2C1=O,37.1,28.9,46.1,18,–,–,–,–,4.69
COc1ccc(/C=C2\CCCc3ccccc3C2=O)cc1OC,> 20,28,> 100,8.19,–,–,–,–,4.13
Cc1ccccc1/C=C1\Cc2ccccc2C1=O,154,56.5,208,23.9,–,–,–,–,–
COc1cccc(/C=C2\Cc3ccccc3C2=O)c1OC,53,37.6,214,28.7,–,–,–,–,–
O=C(/C=C/c1ccccc1[N+](=O)[O-])c1ccccc1,8.38,8.6,30.4,3.74,–,–,–,–,–
O=C1/C(=C/c2ccccc2F)CCc2ccccc21,36,20.8,22.8,21.8,–,–,–,–,–
COc1ccccc1/C=C/C(=O)c1ccccc1,8.45,8.56,64.4,15.9,–,–,–,–,–
Cc1ccccc1/C=C1\CCc2ccccc2C1=O,41.4,43.2,50.2,17.7,–,–,–,–,–

SMILES,IC50 [1] [µM],IC50 [2] [µM],IC50 [3] [µM],IC50 [4] [µM],IC50 [5] [µM],IC50 [6] [µM],IC50 [7] [µM],IC50 [8] [µM],logP [9]
O=C1/C(=C/c2ccc(Cl)cc2Cl)CCc2ccccc21,28.4,8.73,34.4,17.2,–,–,–,–,–
O=C1/C(=C/c2ccccc2Cl)Cc2ccccc21,128,57,152,26.5,–,–,–,–,–
O=C1/C(=C/c2ccccc2F)CCCc2ccccc21,42.1,28.2,60.4,13.2,–,–,–,–,4.55
O=C1/C(=C/c2ccc(Cl)c(Cl)c2)CCc2ccccc21,28.6,9.77,210,13.1,–,–,–,–,–
COc1cccc(/C=C2\CCc3ccccc3C2=O)c1OC,41.3,28.7,38.2,12.3,–,–,–,–,–
O=C1/C(=C/c2ccccc2[N+](=O)[O-])CCCc2ccccc21,40,16.2,47,36.5,–,–,–,–,4.07
O=C1/C(=C/c2ccccc2Br)CCCc2ccccc21,38.4,32.1,37,19.8,–,–,–,–,5.04
COc1ccc(/C=C2\Cc3ccccc3C2=O)c(OC)c1,48.5,87.1,14,13,–,–,–,–,–
COc1cccc(/C=C2\CCCc3ccccc3C2=O)c1OC,> 500,142,> 500,8.58,–,–,–,–,4.54
O=C1/C(=C/c2ccc(Cl)cc2Cl)CCCc2ccccc21,> 500,407,> 500,14,–,–,–,–,5.65
COc1cc(/C=C2\CCCc3ccccc3C2=O)cc(OC)c1OC,23.1,11.7,35.8,8.68,–,–,–,–,4.29
O=C1/C(=C/c2ccc(Cl)cc2Cl)Cc2ccccc21,> 500,> 500,> 500,> 50,–,–,–,–,–
COc1ccccc1/C=C1\CCc2ccccc2C1=O,31.3,12.6,40.5,17.5,–,–,–,–,–
COc1cc(/C=C2\CCc3ccccc3C2=O)cc(OC)c1OC,8.28,7.04,31.2,6.72,–,–,–,–,–
O=C1/C(=C/c2ccccc2Cl)CCc2ccccc21,29.6,8.8,30,17.5,–,–,–,–,–
O=C1/C(=C/c2ccccc2[N+](=O)[O-])CCc2ccccc21,8.12,7.22,10.8,12.6,–,–,–,–,–
O=C1/C(=C/c2ccccc2Br)Cc2ccccc21,95.4,46.8,64.2,> 50,–,–,–,–,–
O=C1/C(=C/c2ccc(Cl)c(Cl)c2)CCCc2ccccc21,18.2,11.8,45.7,12.2,–,–,–,–,5.71
COc1ccc(/C=C/C(=O)c2ccccc2)cc1 [4-METHOXY CHALCONE],30,33.5,50.4,10.6,–,–,–,–,–
COc1ccc(/C=C2\Cc3ccccc3C2=O)cc1OC,468,286,264,23.9,–,–,–,–,–
O=C1/C(=C/c2ccccc2F)Cc2ccccc21,54.2,47.1,150,31.7,–,–,–,–,–
